HSF1 inh: HSF1 inhibitors in luciferase reporter cells, primary screen, cell-based, NIH3T3, luminescence; NIH3T3-HGL HSE-luciferase, MG132-induced, luminescence 8 h; stronger effect = lower value; activity change, negative = inhibition, % at 7.5 µM (by protocol); 0.77% of 300,000 active; AID 2098, 2009;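 active = more than half of replicate wells show activity change below -50%, luminescence cut by over half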;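 also: luciferase reports HSF-1 transcriptional activity via heat shock element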
PHOSPHO1 block: PubChem AID 1565 | recombinant PHOSPHO1, absorbance phosphatase assay | inhibition, % at 13.3 µM | 1.1% of 290,000 active; in the data active = inhibition above about 60%
CHT block: inhibitors of human choline transporter CHT; High affinity choline transporter 1 (Homo sapiens), Q9GZV3; CHT-expressing cells, membrane potential dye, choline response; stronger effect = lower value; B-score at 10 µM; 0.86% of 310,000 active;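 active = B-score over 3 SD under the library average, and starting fluorescence ratio not unusually high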;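 also: choline stimulus applied at its EC90 after an EC20 pre-addition; B-score computed on integrated fluorescence ratio after choline addition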
HSF-1 act: HSF-1 activators, primary screen, NIH3T3-HGL cells, MG132 stress, luminescence, single point. NIH3T3-HGL HSF-1 luciferase reporter, 8 h; 100% = twice DMSO control signal. activation, % at 9 µM. 1.7% of 300,000 active. AID 504408, 2011;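 active = mean replicate activation of at least 50% with a set share of replicates each reaching 50%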
CHT allo act: CHT positive allosteric modulators, primary screen, cell-based, membrane potential dye, choline EC20 | High affinity choline transporter 1 (Homo sapiens), Q9GZV3 | 0.49% of 310,000 active | B-score at 10 µM | CHT-expressing cells; stronger effect = higher value; LV-AA mutant CHT in HEK293 cells;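 active = initial fluorescence not abnormally high and integrated response B-score, plate-corrected, over 3 SD above library mean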
Lipid droplet: inhibitors of hepatocyte lipid droplet formation, primary screen, imaging, high-throughput imaging, BODIPY stain. AML12 mouse hepatocytes, oleate lipid droplets. inhibition, % at 6.5 µM. 0.4% of 240,000 active;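 active = lipid droplet intensity inhibited by at least 50%, with more than 500 cells counted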
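Assay system: AML12 hepatocytes (mouse); Probe or stimulus: oleic acid at 100 µM to induce lipid droplet formation; Dosing: compound at 6.5 µM only; Schedule: compound with oleate, overnight; Detection: fluorescence imaging, 20x objective, two fields per well; Measure: % inhibition of lipid droplet signal.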
Numbers stand for hits; 0 = inactive; ? = inconclusive; - = not tested or not shown. Only some compounds are listed: those with a hit (about 4.9% of all), similar ones and a draw of the others.

SMILES	HSF1 inh	PHOSPHO1 block	CHT block	HSF-1 act	CHT allo act	Lipid droplet
CCC(Sc1nc2n[nH]c(C)c2c(=N)n1-c1ccc(C)c(Cl)c1)C(=O)N1CCOCC1 (configuration not stated)	0	0	0	55.5	0	0
CC(C)(C)c1cc(C(=O)NNC(=O)c2ccc(C(F)(F)F)cc2)no1	0	0	0	0	0	0
Cc1cc(C(=O)Nc2ccc(S(=O)(=O)N3CCOCC3)cc2)ccc1[N+](=O)[O-]	0	0	0	0	0	0
Cc1ccc(Sc2nc(-c3ccccc3)nnc2C(F)(F)F)cc1	0	0	0	150.8	0	0
CC(C)(C)[C@@H]1C=C(C(N)=O)O[C@H](OCCCCO)C1	0	-	0	0	0	-
Clc1ccc2nc(N3CCN(c4ccccc4)CC3)sc2c1	0	0	0	?	0	0
COc1ccccc1C(=O)NC1CCSc2ccccc21 (configuration not stated)	0	0	0	63	0	0
COCC(=O)Nc1ccc2c(c1)OCC(=O)N2Cc1ccccc1F	0	0	0	0	0	0
Cc1ccc(-n2nc3c(=O)n(CCCC(=O)N4CCC(C)CC4)nc(C)c3c2C)cc1	0	0	0	0	0	0
COc1ccc(-c2nnc(Nc3ccc(CC(N)=O)cc3)c3ccccc23)cc1	0	0	0	56.8	0	0
O=C(C[n+]1cn(C(F)F)c2ccccc21)c1ccc(Br)cc1	0	0	0	0	0	0
Cc1ccc(C(=O)/C=C/Nc2ccccn2)cc1	-62	-	0	0	0	-
O=[N+]([O-])c1cc2cccnc2c2ncccc12	0	0	0	-	6.98	0
Cc1cc(NC(=O)CSc2nnc(COc3cccc(C)c3C)n2Cc2ccco2)no1	0	0	0	0	0	0
CCOC(=O)C1=C(c2ccccc2)NC(SC)=C(C#N)C1c1ccco1 (configuration not stated)	0	0	0	51.5	0	-
CCCCNC(=S)NNc1c(Cl)cc(Cl)cc1Cl	-72	0	0	0	0	0
N/C(=N\OC(=O)COc1ccc(Br)cc1)c1cccnc1	0	0	0	57	0	0
Cc1ccc(S(=O)(=O)n2ccc(=O)[nH]2)cc1	-68	0	0	0	0	0
CC(C)c1c(O)nc(SCCN2CCOCC2)[nH]c1=O	0	0	0	0	0	-
CCC1C(=O)NCCN1C(=O)c1cccc(OC2CCN(S(=O)(=O)N(C)C)CC2)c1 (configuration not stated)	0	64	0	0	0	0
Cc1ccc(CN2CCSc3ccc(C(=O)NCCCN4CCN(C)CC4)cc32)cc1	0	0	0	0	0	0
Cc1ccc(N2C(=O)C3CC(c4ccccc4)=C4C5C=CC(C6C(=O)N(c7ccc(C)cc7C)C(=O)C56)C4C3C2=O)c(C)c1 (configuration not stated)	0	0	0	88.1	0	0
Cc1c2c(nc3ccccc13)CCC(C(C)(C)C)C2 (configuration not stated)	0	0	0	56.9	0	0
N=C(N)c1ccc(/C=C/c2ccc(C(=N)N)cc2O)cc1	0	0	0	0	0	0
Cc1cc(-c2csc(NC(=O)c3ccc(=O)[nH]c3)n2)c(C)n1Cc1ccccc1	0	0	0	0	0	0
SMILES	HSF1 inh	PHOSPHO1 block	CHT block	HSF-1 act	CHT allo act	Lipid droplet
O=C1C2ON(c3ccccc3)C(c3ccccn3)C2C(=O)N1c1ccc(Br)cc1 (configuration not stated)	0	0	0	0	0	-
Cc1cc(C(=O)CN2C(=O)NC3(CCCCC3)C2=O)c(C)n1Cc1ccco1	0	0	0	89	0	0
Cc1ccsc1/C=N/Nc1ccc(C(=O)O)cc1	0	0	0	0	0	0
CN(CCCN1CCOCC1)Cc1nc(-c2ccccc2)no1	0	0	0	0	0	0
COc1ccccc1C(=O)C1Nc2ccccc2-c2nnc(SC)nc2O1 (configuration not stated)	0	0	0	0	0	0
Cc1c(C(C)(C)C)c(C=S)n2ccccc12	0	93	0	0	0	0
COc1cccc(CN(C)C(=O)c2cccc(S(=O)(=O)N3CCN(c4ccc(F)cc4)CC3)c2)c1OC	0	-	0	0	0	-
C/C=C1\COC(C(=O)NCc2ccccc2)(C(F)(F)F)C=C1C=C1CCCCC1 (configuration not stated)	0	-	0	71	0	-

Assay outcomes from PubChem.
